Screens from PubChem BioAssay.
Compounds with a hit are over-represented: about 3% of the library has one in this group of screens.
HNF4A DNA FP = change in binding of human HNF4 alpha to DNA; P41235; HNF4a-FITC DNA binding, fluorescence polarization, 1 h; activity change, % at 10 µM; 0.3% of 360,000 active; in the data active = activity change above about 30%, passing the limit was not always enough
Target sequence (P41235 whole entry, looked up): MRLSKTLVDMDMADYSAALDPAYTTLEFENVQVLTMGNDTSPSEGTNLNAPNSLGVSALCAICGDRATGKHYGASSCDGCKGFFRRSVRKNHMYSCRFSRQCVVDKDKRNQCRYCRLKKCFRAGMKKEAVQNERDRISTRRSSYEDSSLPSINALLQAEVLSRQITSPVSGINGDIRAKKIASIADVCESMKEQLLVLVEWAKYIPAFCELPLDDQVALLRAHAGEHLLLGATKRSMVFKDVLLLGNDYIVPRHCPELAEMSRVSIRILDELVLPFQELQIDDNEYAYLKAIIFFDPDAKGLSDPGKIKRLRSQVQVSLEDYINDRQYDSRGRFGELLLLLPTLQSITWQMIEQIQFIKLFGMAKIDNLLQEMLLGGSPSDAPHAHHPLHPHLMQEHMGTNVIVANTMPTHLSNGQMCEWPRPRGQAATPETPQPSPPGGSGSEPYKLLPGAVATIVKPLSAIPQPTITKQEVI
Pemphigus Ab inh = blocks pemphigus antibody binding to human desmoglein-3; P32926; DSG3-coupled beads, scFv-anti-DSG3-GFP binding, flow cytometry; stronger effect = lower value; binding (percent of control), % at 10 µM; AID 588358; 0.48% of 310,000 active;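 active = binding more than 3 SD below its plate's average and above zero; inconclusive = below that plate limit but binding exactly zero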;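 also: hits lower antibody fragment binding to DSG3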
Cardio protect = myocardial damage modulation in H9c2 cells; H9c2 cardiomyocytes, H2O2 injury protection, ATPLite, 2 h; protection from H2O2 cell death, % at 20 µM; 0.63% of 360,000 active;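 active = compounds giving at least 50% protection of heart cells from peroxide-induced death in the single-dose screen, raw or plate-pattern-corrected value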
SENP1 inh = inhibitors of human SENP1 SUMO protease catalytic domain; recombinant SENP1 catalytic domain, CyPet-SUMO1-YPet FRET cleavage; inhibition, % at 10 µM; 0.21% of 360,000 active; AID 624204;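 active = inhibition at least 30% at 10 µM, raw YFP signal under a set limit, fluorescence ratio 0.5 to 1.5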
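material = recombinant human SENP1 catalytic domain, His6-tagged | quantity = 20 pM enzyme | reagent = 25 nM SUMO1 FRET substrate | compound dosing = 10 µM single point, 0.5% DMSO | timing = 50 min enzyme reaction, room temperature, light-protected | detection = FRET, CFP and YFP emission | control set = no-enzyme low, enzyme-DMSO high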
Myeloid diff MLP = myeloid differentiation induction; ER-HoxA9 myeloid progenitors, lysozyme-GFP differentiation, flow cytometry; calls only at 10 µM; 1% of 360,000 active; AID 624256;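 active = normalized GFP-positive differentiation at or above the plate's own cutoff, the solvent-only control mean plus 3 SD; inconclusive = no clear call, values can overlap the other calls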;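 also: cells exposed to compound for four days before flow analysis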
Granule exo inh = blocks lytic granule exocytosis | TALL-104 LAMP-1 surface exposure, flow cytometry; cells stimulated with thapsigargin and PMA | inhibition, % at 10 µM | 0.66% of 360,000 active;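 active = inhibition above about 55%, limit read from the data; inconclusive = no clear call, values can overlap the other calls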
Each line names hits and unclear results; the compound was inactive in the other large screens.

O=C(NCc1ccccc1)C1CCN(S(=O)(=O)c2cccc3cccnc23)CC1	Pemphigus Ab inh 90
COc1cc(OC)cc(C2C(C#N)=C(N)Oc3n[nH]c(-c4cccnc4)c32)c1 (centres undefined)	none
COc1ccc(Cl)cc1NS(=O)(=O)N1CCOCC1	none
COc1ccc(N(C)C(=O)c2oc(=O)c3ccccc3c2-c2ccccc2)c(OC)c1	none
CCCCn1c(NC(=O)c2ccccc2Cl)c(C#N)c2nc3ccccc3nc21	HNF4A DNA FP 64, Myeloid diff MLP active, Granule exo inh 63
Cc1cc(-n2c(C)cc(C(=O)COc3ccc4ccc(=O)oc4c3)c2C)no1	Cardio protect 70.4 (no result: Myeloid diff MLP)
CC1CCCN(S(=O)(=O)c2ccc(NC(=O)CNC3CCCC3)cc2)C1 (centres undefined)	none (no result: Pemphigus Ab inh, Myeloid diff MLP)
C=C(C)C(=O)Nc1cccc(C2=NOC3(C2)C[C@@H](C(N)=O)N(C(=O)/C=C/C=C/C)C3)c1 (some centres undefined)	Pemphigus Ab inh 89.7
CC(NC(=O)c1cc2c(=O)n(C)c3ccccc3c2n1C)c1ccc2c(c1)OCCO2 (centres undefined)	Cardio protect 72, Myeloid diff MLP inconclusive
CCOC(=O)C1(Cc2cccc(F)c2)CCN(Cc2nc(CC)[nH]c2C)CC1	HNF4A DNA FP 75.4, Myeloid diff MLP active
COc1ccc(/C(O)=C/c2nc3ccccc3n(-c3ccccc3)c2=O)cc1	HNF4A DNA FP 50, Myeloid diff MLP active
O=C1C(CO)C(CO)C(CO)C1CO (centres undefined)	Granule exo inh 69
CC(=O)C1=C(O)C(=O)OC1c1ccc(Cl)cc1 (centres undefined)	Pemphigus Ab inh 76
Cc1ccc2nc(/C(C#N)=C/c3ccc(-c4ccccc4C(=O)O)o3)[nH]c2c1	HNF4A DNA FP 97
CC(=O)c1c(C(C)=O)c(C)n(-c2cccc([N+](=O)[O-])c2)c1C	none
Cc1cc(/C=C(/C#N)c2nc3ccccc3[nH]2)c(C)n1-c1ccccc1C(=O)O	none
Cc1ccc2[nH]c3c(c2c1)CN(C(=O)CN1CC(C)OC(C)C1)CC3 (centres undefined)	Myeloid diff MLP active (no result: Pemphigus Ab inh)
Cc1cccn2c(=O)c3cc(C(=O)NC4CCCC4)c(=N)n(CC4CCCO4)c3nc12 (centres undefined)	none
O=C1CC(C(=O)Nc2ccccc2)C2(CCCC2)O1 (centres undefined)	Myeloid diff MLP active (no result: Pemphigus Ab inh)
CNC(=O)c1ccc(Nc2nnc(-c3ccc(C(N)=O)cc3)c3ccccc23)cc1	Granule exo inh inconclusive
Cc1cccc(NC(=O)C2CC(=O)OC23CCCCC3)c1 (centres undefined)	none
CC(C)OCCCN(C)C1CCN(S(=O)(=O)c2ccc(-c3cc(C(F)(F)F)no3)s2)CC1	Myeloid diff MLP active (no result: Pemphigus Ab inh)
CNC(=O)COC(=O)/C=C/c1cn(-c2ccccc2)nc1-c1ccc(C)o1	Cardio protect 56.4
CC(C)(C)OC(=O)N1CCC(NC(=O)c2[nH]cnc2C(=O)Nc2ccccc2)CC1	Myeloid diff MLP active
CCN1C[C@@H]2[C@@H]3C(=O)N(Cc4ccccc4)C(=O)[C@@H]3[C@](CC)(C1=O)N2C(=O)c1ccc(C(F)(F)F)cc1	none
O=C(O)C1CC=CCC1C(=O)NCc1ccc2c(c1)OCO2 (centres undefined)	Myeloid diff MLP active
CC(NC(=O)C1CCCN1S(=O)(=O)c1cccc2cccnc12)c1ccccc1 (centres undefined)	none
COc1cc(N2C(=O)C=CC2=O)ccc1N1C(=O)C=CC1=O	Granule exo inh 82.5
CSc1nnc(C2CCN(CC(=O)Nc3ccccc3N3CCOCC3)CC2)n1C(C)C	none
COC(=O)c1ccc2c(=O)[nH]c(COC(=O)c3[nH]c(C)c(C(C)=O)c3C)nc2c1	Cardio protect 72.3
O=c1[nH]cnc2nc(-c3ccccc3)c(-c3ccccc3)nc12	none
NC(N)=N/N=C(\N=Nc1ccccc1)c1cccc2cccnc12	none
O=c1ccsn1Cc1ccccc1	Myeloid diff MLP inconclusive, Granule exo inh 95
COc1ccc(-c2cc(C(=O)NC(C)c3ccccn3)c3ccccc3n2)cc1OC (centres undefined)	Cardio protect 55
COc1ccc(N2CCN(C(=O)Cc3ccc(Br)cc3)CC2)cc1	none
Cc1ccc(O)c(C(=O)CC(=O)c2ccc(C(C)(C)C)cc2)c1	Cardio protect 57
Cc1cc(Cl)cc(C)c1OCCCCn1ccnc1	none
NS(=O)(=O)c1ccc(NC(=O)CCCCC(=O)Nc2ccc(S(N)(=O)=O)cc2)cc1	none
CC1=CN2C(=N)/C(=C/c3ccc([N+](=O)[O-])o3)C(=O)N=C2S1	HNF4A DNA FP 66, Myeloid diff MLP inconclusive, Granule exo inh 80
CCOC(=O)c1[nH]c2ccc(OC)cc2c1NC(=O)c1ccc2c(c1)OCO2	none
Cc1ccc(S(=O)(=O)N2CCOCC2)cc1C(=O)Nc1nc(-c2cccnc2)cs1	none
COc1ccc(OC)c(C2=Nn3c(nnc3-c3ccncc3)SC2)c1	Granule exo inh 64.3
Cc1nn(CC(C)C)c(Cl)c1C(=O)NCC1CCCO1 (centres undefined)	none
COc1cc(/C=C2\SC(=S)N(NC(=O)c3cccnc3)C2=O)ccc1O	HNF4A DNA FP 52, SENP1 inh 49
COc1ccc(S(=O)(=O)NCC2CCCN(Cc3ccccc3C)C2)cc1 (centres undefined)	none
CCC1=[N+](C)c2cccc3cccc(c23)N1C	Myeloid diff MLP active
CCCCn1c(NC(=O)CC)c(C#N)c2nc3ccccc3nc21	none (no result: Pemphigus Ab inh)
Cc1ccc(NC(=O)c2ccc(C)cc2)cc1	none
COC(=O)Cn1c(=NC(=O)c2cc(-c3cccs3)nc3ccccc23)sc2cc(S(N)(=O)=O)ccc21	Cardio protect 66.1
CCOC(=O)C1=C(C)N=C2c3ccccc3C(=O)C2C1c1ccc(Cl)cc1 (centres undefined)	none
Brc1ccc(C2Nc3cccc4cccc(c34)N2)cc1	Myeloid diff MLP active
CC[n+]1c(/C=C2\C=C(C)CC(C)(C)C2)sc2ccccc21	none
CC1=C(C(=O)N(C)C)CC(CC(=O)NC(c2ccccc2)c2ccccc2)C(=O)N1CCCN1CCCC1=O (centres undefined)	Myeloid diff MLP active
C=CC[n+]1c(/C=C2\C=Cc3cc(C)ccc3N2CC)ccc2ccccc21	HNF4A DNA FP 38, Myeloid diff MLP inconclusive
Cc1ccccc1-n1nc2c(c1NC(=O)c1ccc(Br)o1)CSC2	Pemphigus Ab inh 87
COc1cccc(/C(O)=C/c2nc3ccc(C(=O)NCCc4cccc(C)c4)cc3[nH]c2=O)c1	Myeloid diff MLP active
N#Cc1nc(-c2ccc(OCc3ccccc3)cc2)oc1N1CCC(C(N)=O)CC1	Pemphigus Ab inh 66
COc1ccc(NC(=O)c2cc(-c3ccc(OC)c(OC)c3)nc3ccccc23)c(OC)c1	Cardio protect 66
CCOC(=O)c1c(C)[nH]c(C(=O)COC(=O)c2[nH]c(C)c(C(C)=O)c2C)c1C	Myeloid diff MLP active
